Data set [1] has as its system Lewis lung carcinoma cell line. The data set can be described thus: Antitumor activity against mouse LLC cells xenografted in mouse assessed as tumor inhibition at 1 mg/kg, ip qd for 7 days measured every 3 days for 21 days. The settings on record: route intraperitoneal. It is filed as functional.
The nature of data set [2]: Antitumor activity against mouse Sarcoma 180 cells xenografted in mouse assessed as tumor inhibition at 1 mg/kg, ip qd for 7 days measured every 3 days for 21 days. It is filed as functional. The note with it: Sarcoma-180, ip, route intraperitoneal.
Another data set deals with Mus musculus. In words: Neurotoxicity in ip dosed C57BL/6 mouse assessed as tremble, twitch, jumping and supination response. It counts as toxicity, organism-based. The note with it: in vivo. The method, boiled down: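 C57BL/6 mice (9–12 weeks, 18–22 g), fasted overnight with water, dosed i.p. with 1.0–500 mg/kg in 0.5% CMC-Na; 10 per group (5 male, 5 female). Watched continuously 2 h for tremor, twitch, jumping, supination and other behavior, then intermittently to 24 h and occasionally to 14 days; killed day 14, with heart, liver and kidneys inspected.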

Data set [3] in a line: Acute toxicity in ip dosed C57BL/6 mouse measured up to 14 days. It is filed as organism-based. The note with it: in vivo. The method in brief: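 Healthy C57BL/6 mice (9–12 weeks, 18–22 g), fasted overnight, 10 per group (5 male, 5 female). Single i.p. dose, 1.0 to 500 mg/kg in 0.5% CMC-Na. Watched continuously for 2 h, intermittently over 24 h, then occasionally to day 14 for behaviour, deaths and delayed effects. Heart, liver and kidneys inspected at necropsy. LD50 derived graphically.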

Another data set relates to KB. The data set can be described thus: Cytotoxicity against human KB cells by MTT assay. It is filed as functional, cell-based. The method in brief:
(§1)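 Cells grown in RPMI-1640 with 10% fetal calf serum plus penicillin and streptomycin, 37 °C, 5% CO₂. Compounds in DMSO, final ≤2% (v/v), tested in 96-well cultures with MTT staining. IC₅₀ = concentration cutting optical density 50% versus untreated cells; three replicate wells per point; mean of three independent determinations.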
On the technique in general: Tetrazolium assays rely on reduction of a dye to a coloured formazan, in cell work by metabolically active cells.

Another data set relates to CWR22R. In words: Cytotoxicity against human 22Rv1 cells by MTT assay. It is filed as functional, cell-based. The method in brief: as §1
The subject of the next data set is U-251. The data set can be described thus: Cytotoxicity against human U251 cells by MTT assay. It is filed as functional, cell-based. The method, boiled down: as §1
A short description of data set [4]: Cytotoxicity against human Blu-87 cells by MTT assay. It is filed as functional, cell-based. The method, boiled down: as §1
A further data set concerns 769-P. The data set can be described thus: Cytotoxicity against human 769-P cells by MTT assay. It is filed as functional, cell-based. The method in brief:
as §1

A further data set deals with SCaBER. In words: Cytotoxicity against human SCaBER cells by MTT assay. It is filed as functional, cell-based. The method, boiled down:
as §1

For a further data set, the system named is HT-29. In words: Cytotoxicity against human HT-29 cells by MTT assay. It counts as functional, cell-based. The method in brief:
as §1

Another data set has as its system 786-0. The data set can be described thus: Cytotoxicity against human 786-0 cells by MTT assay. It counts as functional, cell-based. The method in brief:
as §1

The test system of another data set is A-375. The data set can be described thus: Cytotoxicity against human A375 cells by MTT assay. It counts as functional, cell-based. The method in brief:
as §1

The next data set relates to A549. The data set can be described thus: Cytotoxicity against human A549 cells by MTT assay. It is filed as functional, cell-based. The method, boiled down: as §1
The next data set deals with OS-RC-2. In words: Cytotoxicity against human OS-RC2 cells by MTT assay. It is filed as functional, cell-based. The method, boiled down:
as §1

Data set [5] has as its system Lewis lung carcinoma cell line. In words: Antitumor activity against mouse LLC cells xenografted in mouse assessed as tumor inhibition at 3 mg/kg, ip qd for 7 days measured every 3 days for 21 days. It counts as functional. The note with it: route intraperitoneal.
Data set [6] can be described thus: Antitumor activity against mouse Sarcoma 180 cells xenografted in mouse assessed as tumor inhibition at 3 mg/kg, ip qd for 7 days measured every 3 days for 21 days. It is filed as functional. The note with it: Sarcoma-180, ip, route intraperitoneal.
A further data set concerns MCF7. In words: Cytotoxicity against human MCF7 cells by MTT assay. It counts as functional, cell-based. The method, boiled down: as §1
Another data set relates to HepG2. The data set can be described thus: Cytotoxicity against human HepG2 cells by MTT assay. It counts as functional, cell-based. The method, boiled down: as §1
The next data set has as its system Bel-7402. In words: Cytotoxicity against human Bel7402 cells by MTT assay. It counts as functional, cell-based. The method, boiled down: as §1
For the next data set, the system named is BGC-823. The data set can be described thus: Cytotoxicity against human BGC823 cells by MTT assay. It is filed as functional, cell-based. The method, boiled down:
as §1

Another data set concerns HeLa. In words: Cytotoxicity against human HeLa cells by MTT assay. It counts as functional, cell-based. The method, boiled down:
as §1

Data set [7] relates to Lewis lung carcinoma cell line. The data set can be described thus: Antitumor activity against mouse LLC cells xenografted in mouse assessed as tumor inhibition at 20 mg/kg, ip qd for 7 days measured every 3 days for 21 days. It counts as functional. The note with it: route intraperitoneal.
A short description of data set [8]: Antitumor activity against mouse Sarcoma 180 cells xenografted in mouse assessed as tumor inhibition at 20 mg/kg, ip qd for 7 days measured every 3 days for 21 days. It is filed as functional. The settings on record: Sarcoma-180, ip, route intraperitoneal.

Molecules are shown by their SMILES. Where only a bound is given, the exact number is not on record here.

As a reminder, the inhibition in vivo is the relative decrease from the control value, in per cent. Broadly, the LD50 is the dose expected to kill half of the subjects tested. A word on the IC50: it is the concentration needed to halve the response being measured. Lower therefore signals inhibition by little substance. Turning to `Cc1c2c(cc[n+]1Cc1ccccc1)c1ccc(OCc3ccccc3)cc1n2CC(C)C.[Br-]`, the inhibition in vivo at 1 mg/kg in [1] is 23.7%; in [2], 52.6%. Further, the Activity entry in the data set with Mus musculus is listed as “Non-toxic”. Moreover, the LD50 at 336 h in data set [3] was determined as 5 mg/kg. Also, the IC50 in the data set on KB is under 1.5 µM; with CWR22R it was under 1.5 µM; with U-251, under 1.5 µM; in data set [4], 6.9 µM; in the data set with 769-P, 2.4 µM; with SCaBER, 4.6 µM. Further, the IC50 was 3.4 µM in the data set with HT-29; under 1.5 µM in the data set on 786-0; 3.3 µM with A-375; 3.5 µM in the data set with A549; 4.6 µM in the data set on OS-RC-2.

With `CCn1c2cc(OCCCc3ccccc3)ccc2c2cc[n+](Cc3ccccc3)c(C)c21.[Br-]`, the inhibition in vivo at 3 mg/kg is 27.2% in data set [5] and 53.1% in data set [6]. In addition, in the data set on Mus musculus, the Activity result is reported as “Non-toxic”. The molecule further yielded an LD50 at 336 h in data set [3] of 15 mg/kg. Moreover, the half-maximal inhibitory concentration (IC50) with KB is under 1.5 µM; in the data set with U-251, 10.5 µM; in [4], 17.3 µM; with 769-P, 5 µM; with SCaBER, 16.2 µM; with HT-29, 4.2 µM. The IC50 with 786-0 was 1.5 µM; with A-375, 2.4 µM; in the data set on A549 it was 2.3 µM; with OS-RC-2, 2.2 µM; in the data set with MCF7 it was 2.8 µM; in the data set on HepG2 it was 7.6 µM. Moreover, the IC50 was 2.4 µM in the data set on Bel-7402, 7.6 µM with BGC-823 and 2.2 µM in the data set on HeLa.

With `CCC(CC)Oc1ccc2c3ccnc(C)c3n(CCCc3ccccc3)c2c1`, the inhibition in vivo at 20 mg/kg in data set [7] worked out at 27.1%; in data set [8], 30.1%. For the same molecule, in the data set with Mus musculus, the Activity entry is listed as “Non-toxic”. In [3], this molecule gave an LD50 at 336 h of 100 mg/kg. Also, the IC50 with MCF7 amounted to 41.9 µM; in the data set with HepG2 it was 7.3 µM; in the data set with Bel-7402, 34.3 µM; in the data set with BGC-823, 18.3 µM; with HeLa it was 70.1 µM.

Values taken from ChEMBL document CHEMBL2311271 (Eur J Med Chem, 2013).
